From ChEMBL document CHEMBL4219052, “Synthesis and biological evaluation of 6-substituted-5-fluorouridine ProTides” (Bioorg Med Chem, 2018)

What was measured:
[1] = Cytotoxicity against human Hs445 cells after 72 hrs by MTS assay; type: functional, cell-based; details: Hs 445, 72 h
Summary of the method: (§1)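 Commercial screen: tumour cells seeded at 0.5 to 100 x 10³ cells/well the day before dosing, then exposed 72 h to compound in duplicate, 9 serial 3.16-fold dilutions from 198 µM top concentration. MTS added for a further 4 h at 37 °C, absorbance read; IC50 taken as 50% inhibition of viability by curve fitting.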

MV4-11 = assay: Cytotoxicity against human MV411 cells after 72 hrs by MTS assay; type: functional, cell-based; details: MV4-11, 72 h; summary of the method: as §1
[2] = Cytotoxicity against African green monkey Vero cells measured after 3 days by CelltiterGlo luminescence assay; type: cell-based; details: chlorocebus sabaeus
Summary of the method: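 Vero cells seeded and left overnight; growth medium then replaced by serial compound dilutions, added in triplicate; medium-only wells defined 0% cytotoxicity. On day 3 cells were lysed and ATP content measured by luciferase luminescence (CellTiter-Glo); CC50 obtained from a 4-PL curve fit.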

RL = assay: Cytotoxicity against human RL cells after 72 hrs by MTS assay; type: functional, cell-based; summary of the method: as §1
MIA PaCa-2 = assay: Cytotoxicity against human MIAPaCa2 cells after 72 hrs by MTS assay; type: functional, cell-based; details: MIA PaCa-2, 72 h; summary of the method: as §1
MCF7 = assay: Cytotoxicity against human MCF7 cells after 72 hrs by MTS assay; type: functional, cell-based; details: MCF7, 72 h; summary of the method: as §1
HEL 92.1.7 = assay: Cytotoxicity against human HEL 92.1.7 cells after 72 hrs by MTS assay; type: functional, cell-based; details: HEL 92.1.7, 72 h; summary of the method: as §1
Chikungunya virus = assay: Antiviral activity against Chikungunya virus infected in African green monkey Vero cells assessed as reduction in virus-induced cytopathic effect pretreated for 1 hr followed by viral infection measured after 3 days by crystal violet staining based assay; type: functional, organism-based
SW-620 = assay: Cytotoxicity against human SW620 cells after 72 hrs by MTS assay; type: functional, cell-based; details: SW-620, 72 h; summary of the method: as §1
Carboxypeptidase Y [3] = biological target: T1, Carboxypeptidase Y (Saccharomyces cerevisiae (strain ATCC 204508 / S288c) (Baker's yeast), UniProt P00729); assay: Prodrug activation assessed as yeast carboxypeptidase Y mediated (2S)-2-((((2R,3S,4R,5R)-5-(6-azido-5-fluoro-2,4-dioxo-3,4-dihydropyrimidin-1(2H)-yl)-3,4-dihydroxytetrahydrofuran-2-yl)methoxy)(phenoxy)phosphorylamino)propanoic acid formation at pH 7.6 measured within 10 mins by 31P NMR analysis; details: pH 7.6, 10 min
T1 sequence (P00729 whole entry): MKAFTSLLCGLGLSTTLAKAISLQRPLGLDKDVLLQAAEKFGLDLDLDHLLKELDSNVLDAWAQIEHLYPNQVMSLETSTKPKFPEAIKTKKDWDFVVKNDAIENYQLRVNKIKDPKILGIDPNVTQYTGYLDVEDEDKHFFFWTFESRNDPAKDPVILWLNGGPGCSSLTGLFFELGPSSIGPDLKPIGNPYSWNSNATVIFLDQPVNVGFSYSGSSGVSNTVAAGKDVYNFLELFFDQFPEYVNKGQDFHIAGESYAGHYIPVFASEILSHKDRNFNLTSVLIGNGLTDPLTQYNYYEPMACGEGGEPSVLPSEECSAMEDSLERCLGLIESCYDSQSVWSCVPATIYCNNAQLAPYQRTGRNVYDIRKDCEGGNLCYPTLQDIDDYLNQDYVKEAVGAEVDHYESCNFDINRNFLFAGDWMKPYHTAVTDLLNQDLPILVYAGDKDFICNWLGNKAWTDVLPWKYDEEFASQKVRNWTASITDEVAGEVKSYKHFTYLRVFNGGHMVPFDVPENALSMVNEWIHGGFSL
Summary of the method: (§2)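 ProTide (5.0 mg) dissolved in acetone-d6 (0.15 mL) plus Trizma buffer pH 7.6 (0.30 mL), treated with carboxypeptidase Y; conversion followed by ³¹P NMR over 14 h.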

Carboxypeptidase Y [4] = biological target: T1, Carboxypeptidase Y; assay: Prodrug activation assessed as yeast carboxypeptidase Y mediated diastereoisomer formation at pH 7.6 by 31P NMR analysis; summary of the method: as §2

SMILES | IC50 [1] [µM] | IC50 (MV4-11) [µM] | CC50 at 72 h [2] [µM] | IC50 (RL) [µM] | IC50 (MIA PaCa-2) [µM] | IC50 (MCF7) [µM] | IC50 (HEL 92.1.7) [µM] | EC50 (Chikungunya virus) [µM] | IC50 (SW-620) [µM] | Drug metabolism (Carboxypeptidase Y [3]) [ppm] | Drug metabolism (Carboxypeptidase Y [4]) [ppm]
CCCCCCOC(=O)[C@H](C)NP(=O)(OC[C@H]1O[C@@H](n2c(C)c(F)c(=O)[nH]c2=O)[C@H](O)[C@@H]1O)Oc1ccccc1 (stereo partly drawn) | > 50 | > 50 | > 200 | > 50 | > 50 | > 50 | > 50 | > 200 | > 50 |  | 
Cc1c(F)c(=O)[nH]c(=O)n1[C@@H]1O[C@H](COP(=O)(N[C@@H](C)C(=O)OCC(C)(C)C)Oc2cccc3ccccc23)[C@@H](O)[C@H]1O (stereo partly drawn) | > 50 | > 50 | 81.3 | > 50 | > 50 | > 50 | > 50 | > 200 | > 50 |  | 
C[C@H](NP(=O)(OC[C@H]1O[C@@H](n2c(N=[N+]=[N-])c(F)c(=O)[nH]c2=O)[C@H](O)[C@@H]1O)Oc1ccccc1)C(=O)O (stereo partly drawn) |  |  |  |  |  |  |  |  |  | 4.68 to 4.87 | 
CCCCCOC(=O)[C@H](C)NP(=O)(OC[C@H]1O[C@@H](n2c(I)c(F)c(=O)[nH]c2=O)[C@H](O)[C@@H]1O)Oc1ccccc1 (stereo partly drawn) | 2.6 | 0.2 |  | 0.8 | 1.31 | 7.83 | 0.5 |  | 1.12 |  | 
CCCCCCOC(=O)[C@H](C)NP(=O)(OC[C@H]1O[C@@H](n2c(N=[N+]=[N-])c(F)c(=O)[nH]c2=O)[C@H](O)[C@@H]1O)Oc1cccc2ccccc12 (stereo partly drawn) | 6 | 6.2 |  | 9 | 24 | 31 | 10 |  | 21 |  | 
CCCCCCOC(=O)[C@H](C)NP(=O)(OC[C@H]1O[C@@H](n2c(N=[N+]=[N-])c(F)c(=O)[nH]c2=O)[C@H](O)[C@@H]1O)Oc1ccccc1 (stereo partly drawn) | 18 | 9 |  | 20 | > 50 | > 50 | 39 |  | 38 |  | 3.64 to 3.82
Cc1c(F)c(=O)[nH]c(=O)n1[C@@H]1O[C@H](COP(=O)(N[C@@H](C)C(=O)OCc2ccccc2)Oc2ccccc2)[C@@H](O)[C@H]1O (stereo partly drawn) | > 50 | > 50 |  | > 50 | > 50 | > 50 | > 50 |  | > 50 |  | 
Cc1c(F)c(=O)[nH]c(=O)n1[C@@H]1O[C@H](COP(=O)(N[C@@H](C)C(=O)OCc2ccccc2)Oc2cccc3ccccc23)[C@@H](O)[C@H]1O (stereo partly drawn) | > 50 | > 50 | > 200 | > 50 | > 50 | > 50 | > 50 | > 200 | > 50 |  | 
C[C@H](NP(=O)(OC[C@H]1O[C@@H](n2c(I)c(F)c(=O)[nH]c2=O)[C@H](O)[C@@H]1O)Oc1ccccc1)C(=O)OC1CCCCC1 (stereo partly drawn) | 3.8 | 0.74 |  | 2.6 | 4.57 | 8.12 | 4.1 |  | 4.84 |  | 
CCc1c(F)c(=O)[nH]c(=O)n1[C@@H]1O[C@H](COP(=O)(N[C@@H](C)C(=O)OCc2ccccc2)Oc2cccc3ccccc23)[C@@H](O)[C@H]1O (stereo partly drawn) | 10 |  | 53.1 | 27 |  | > 50 | > 50 | > 50 | 12 |  | 
C[C@H](NP(=O)(OC[C@H]1O[C@@H](n2c(N=[N+]=[N-])c(F)c(=O)[nH]c2=O)[C@H](O)[C@@H]1O)Oc1cccc2ccccc12)C(=O)OCc1ccccc1 (stereo partly drawn) | 15 | 6.3 | 81.8 | 12 | 27 | 44 | 29 | > 200 | 28 |  | 
C[C@H](NP(=O)(OC[C@H]1O[C@@H](n2c(N=[N+]=[N-])c(F)c(=O)[nH]c2=O)[C@H](O)[C@@H]1O)Oc1ccccc1)C(=O)OCc1ccccc1 (stereo partly drawn) | 23 | 8 |  | 21 | 22 | 20 | 17 |  | 13 |  | 
CCOC(=O)[C@H](C)NP(=O)(OC[C@H]1O[C@@H](n2c(N=[N+]=[N-])c(F)c(=O)[nH]c2=O)[C@H](O)[C@@H]1O)Oc1ccccc1 (stereo partly drawn) | 44 | > 50 |  | > 50 | > 50 | > 50 | > 50 |  | > 50 |  | 
C[C@H](NP(=O)(OC[C@H]1O[C@@H](n2c(I)c(F)c(=O)[nH]c2=O)[C@H](O)[C@@H]1O)Oc1cccc2ccccc12)C(=O)OCc1ccccc1 (stereo partly drawn) | 0.71 | 0.08 |  | 0.4 | 0.63 | 3.93 | 0.4 |  | 0.52 |  | 
Cc1c(F)c(=O)[nH]c(=O)n1[C@@H]1O[C@H](CO)[C@@H](O)[C@H]1O | 7 | 2 | 9.04 | 16 | 12 | 5.4 | 14 | > 200 | 8.5 |  | 
O=c1[nH]c(=O)n([C@@H]2O[C@H](CO)[C@@H](O)[C@H]2O)c(I)c1F | 0.38 | 0.04 |  | 0.1 | 0.02 | 0.67 | 0.1 |  | 0.5 |  | 
CCc1c(F)c(=O)[nH]c(=O)n1[C@@H]1O[C@H](CO)[C@@H](O)[C@H]1O | > 50 |  | > 200 | > 50 |  | > 50 | > 50 | > 200 | > 50 |  | 
[N-]=[N+]=Nc1c(F)c(=O)[nH]c(=O)n1[C@@H]1O[C@H](CO)[C@@H](O)[C@H]1O | 14 | 6.6 | 47 | 10 | 11 | 6 | 10 | > 200 | 8 |  | 
